Data on 23 compounds can be found in ChEMBL document CHEMBL1135646, “In vitro photodynamic properties of chalcogenopyrylium analogues of the thiopyrylium antitumor agent AA1” (J Med Chem, 2002).

Data set [1] can be described thus: Distribution coefficient between octanol and phosphate buffer at pH6.0. The following applies: pH 6. The class given is physicochemical. In a few lines:
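Shake-flask partitioning between n-octanol and pH 6 phosphate buffer as the aqueous phase. Mixing for 3–5 min, then 1 h settling, with equilibration at 23 °C. Each phase is quantified by UV–visible spectrophotometry, and the result is reported as log P.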

A short description of data set [2]: Lethal dose evaluated in dark induced toxicity toward COLO-26, murine colon carcinoma cell line. To be noted: mouse, COLO-26 (Colon 26) murine colon carcinoma cells; read-out: LD50 (the source's name). In a few lines:
(§1)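 Colo-26 murine colon carcinoma cells were grown in RPMI 1640 with 10% FCS at 37 °C, 5% CO2, and plated at 5×10^3 cells/well the evening before. After two PBS washes, they took dye at various concentrations in HBSS with 1% FCS at 37 °C. They were then washed, left unirradiated, given growth medium, and kept 24 h. Survival was read by MTT, and LD50 is the 50% kill concentration.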

Data set [3] in a line: compound evaluated for dark induced toxicity toward COLO-26, murine colon carcinoma cell line. Type of data set: cell-based. The following applies: mouse, COLO-26 (Colon 26) murine colon carcinoma cells; read-out: LD50 (the source's name). In a few lines:
as §1

Data set [4] is described as follows: Ratio of LD50 value to that of EC50 value. Type of data set: functional.
The test system of another data set is Colon 26. Briefly: Effective concentration evaluated in light induced toxicity toward COLO-26, murine colon carcinoma cell line after irradiation with 15 J/cm**2 of 360-800nm light. Type of data set: functional, cell-based. The following applies: Mus musculus, Colon 26, light or radiation study. In a few lines: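 Colo-26 cells in RPMI 1640 with 10% FCS are seeded at 5×10^3 cells/well the evening before. Cells are washed with PBS and given dye in HBSS with 1% FCS for 2 h at 37 °C. After a wash, irradiation in PBS with 1% FCS uses filtered 360–800-nm tungsten-halogen light to 15 J cm⁻². Growth medium is added and cells are held 24 h. MTT read-out; EC50 is the concentration giving 50% cell kill.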

`CN(C)c1ccc(-c2cc(-c3ccc(N)cc3)[te+]c(-c3ccc(N4CCOCC4)cc3)c2)cc1` returned a pH-dependent lipophilicity (logD) in data set [1] of 1. Besides, the CC50 in data set [2] turned out to be 500 nM.

As to `CN(C)c1ccc(-c2cc(-c3ccc(N)cc3)[s+]c(-c3ccc(N)cc3)c2)cc1`, the CC50 in data set [3] stood at 100 nM. The compound also displayed a logD in data set [1] of 1.9.

As to `Nc1ccc(-c2cc(-c3ccc(N4CCOCC4)cc3)cc(-c3ccccc3)[se+]2)cc1`, the CC50 in data set [3] came out at 6500 nM. In data set [1], this compound returned a logD of 1.2.

With `Nc1ccc(-c2cc(-c3ccc(N4CCOCC4)cc3)cc(-c3ccc(N)cc3)[se+]2)cc1`, the CC50 in data set [3] worked out at 3800 nM. Further, in data set [4], the Ratio was found to be 3.2. In data set [1], this compound came in with a logD of 1.5. In the data set with Colon 26, this compound had an EC50 of 1200 nM.

Regarding `CN(C)c1ccc(-c2cc(-c3ccccc3)[s+]c(-c3ccc(N)cc3)c2)cc1`, in data set [3], the CC50 was determined as 70 nM. This compound registered a logD in data set [1] of 1.3.

Take `c1cc(N2CCOCC2)ccc1-c1cc(-c2ccc(N3CCOCC3)cc2)[se+]c(-c2ccc(N3CCOCC3)cc2)c1`: the CC50 in data set [3] turned out to be 7200 nM. Besides, the Ratio in data set [4] was found to be 9. This compound displayed a logD in data set [1] of 1.2. Besides, in the data set on Colon 26, a half-maximal effect (EC50) was put at 800 nM.

In the case of `CN(C)c1ccc(-c2cc(-c3ccc(N)cc3)[te+]c(-c3ccc(N)cc3)c2)cc1`, the CC50 in data set [3] turned out to be 500 nM. The compound also displayed a logD in data set [1] of 2.

In the case of `Nc1ccc(-c2cc(-c3ccc(N4CCOCC4)cc3)cc(-c3ccc(N4CCOCC4)cc3)[te+]2)cc1`, the CC50 in data set [3] was found to be 800 nM. The Ratio in data set [4] came to 1.3. The logD in data set [1] was found to be 1.6. In the data set with Colon 26, the midpoint of the response, the EC50, lay at 600 nM.

Turning to `Nc1ccc(-c2cc(-c3ccc(N4CCOCC4)cc3)cc(-c3ccc(N)cc3)[s+]2)cc1`, the CC50 in data set [3] came out at 800 nM. The logD in data set [1] was determined as 1.8.

Turning to `CN(C)c1ccc(-c2cc(-c3ccc(N(C)C)cc3)[se+]c(-c3ccc(N(C)C)cc3)c2)cc1`, the CC50 in data set [3] came out at 500 nM. Moreover, the Ratio in data set [4] amounted to 1.7. The compound further showed a log distribution coefficient (logD) in data set [1] of 2.2. Further, a half-maximal response in the data set on Colon 26 (EC50) required 300 nM.

Take `CN(C)c1ccc(-c2cc(-c3ccccc3)cc(-c3ccc(N)cc3)[se+]2)cc1`: in data set [3], the CC50 turned out to be 400 nM. In addition, in data set [1], the logD stood at 1.3.

On to `Nc1ccc(-c2cc(-c3ccccc3)cc(-c3ccc(N4CCOCC4)cc3)[s+]2)cc1`, for which the CC50 in data set [3] is 1800 nM. The compound further had a logD in data set [1] of 1.1.

In the case of `CN(C)c1ccc(-c2cc(-c3ccc(N(C)C)cc3)[s+]c(-c3ccc(N(C)C)cc3)c2)cc1`, the CC50 in data set [3] came to 500 nM. Also, the Ratio in data set [4] amounted to 2.5. Besides, in data set [1], the logD turned out to be 2.2. The compound further yielded an EC50 in the data set with Colon 26 of 200 nM.

With `CN(C)c1ccc(-c2cc(-c3ccccc3)[se+]c(-c3ccc(N)cc3)c2)cc1`, in data set [3], the CC50 is 2600 nM. Further, the Ratio in data set [4] is 13. In data set [1], this compound had a logD of 1.2. For the same compound, the concentration for a half-maximal effect (EC50) with Colon 26 worked out at 200 nM.

`CN(C)c1ccc(-c2cc(-c3ccccc3)[te+]c(-c3ccc(N)cc3)c2)cc1`: the CC50 in data set [3] was determined as 600 nM. In data set [1], this compound gave a logD of 1.9.

Turning to `CN(C)c1ccc(-c2cc(-c3ccc(N)cc3)[se+]c(-c3ccc(N4CCOCC4)cc3)c2)cc1`, the CC50 in data set [3] is 1500 nM. The Ratio in data set [4] stood at 21. Moreover, the pH-dependent lipophilicity (logD) in data set [1] amounted to 1. The compound also yielded an EC50 in the data set with Colon 26 of 70 nM.

`Nc1ccc(-c2cc(-c3ccc(N4CCOCC4)cc3)cc(-c3ccc(N4CCOCC4)cc3)[s+]2)cc1`: the CC50 in data set [3] was 66000 nM. The Ratio in data set [4] was determined as 33. The logD in data set [1] was found to be 1.3. The compound further registered a half-maximal effective concentration (EC50) with Colon 26 of 2000 nM.

As for `CN(C)c1ccc(-c2cc(-c3ccc(N)cc3)[se+]c(-c3ccc(N)cc3)c2)cc1`, the CC50 in data set [3] came to 1400 nM. In addition, in data set [4], the Ratio was 3.8. In data set [1], this compound came in with a logD of 1.7. A half-maximal effect in the data set with Colon 26 (EC50) was put at 370 nM.

As for `CN(C)c1ccc(-c2cc(-c3ccc(N)cc3)[s+]c(-c3ccc(N4CCOCC4)cc3)c2)cc1`, the CC50 in data set [3] is 900 nM. The same compound returned a logD in data set [1] of 0.9.

`Nc1ccc(-c2cc(-c3ccccc3)cc(-c3ccc(N4CCOCC4)cc3)[te+]2)cc1`: in data set [3], the CC50 was 70 nM. Also, in data set [1], the logD was 1.

Turning to `Nc1ccc(-c2cc(-c3ccccc3)cc(-c3ccc(N4CCOCC4)cc3)[se+]2)cc1`, the CC50 in data set [3] came to 900 nM. Besides, the logD in data set [1] amounted to 0.9.

In the case of `Nc1ccc(-c2cc(-c3ccc(N4CCOCC4)cc3)cc(-c3ccc(N)cc3)[te+]2)cc1`, in data set [3], the CC50 worked out at 1400 nM. Further, the logD in data set [1] came to 1.9.

In the case of `Nc1ccc(-c2cc(-c3ccc(N4CCOCC4)cc3)cc(-c3ccc(N4CCOCC4)cc3)[se+]2)cc1`, in data set [3], the CC50 worked out at 6900 nM. In addition, the Ratio in data set [4] turned out to be 3.6. For the same compound, the pH-dependent lipophilicity (logD) in data set [1] was found to be 1.2. In the data set on Colon 26, this compound displayed an EC50 of 1900 nM.

For orientation: logD means the decadic logarithm of the distribution of all forms, ionised or not, between an organic phase and buffer at a given pH. The low end stands for lower lipophilicity, the high end for higher lipophilicity. Usually EC50 stands for the concentration at which the effect is half-maximal. Higher therefore signals weaker potency.
